Data published in BindingDB's records for doi:10.1021/jm0500119 (Cnrs-University of Lille 2 Umr 8525, 2005).

Molecular target: Peptidyl-prolyl cis-trans isomerase NIMA-interacting 1 (Homo sapiens, UniProt Q13526)
Assay: Dissociation constant for human peptidyl-prolyl cis-trans isomerase NIMA-interacting 1
Summary of the method: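 15N-labeled Pin1 WW domain (His6-tagged, expressed in E. coli BL21(DE3)) in 25 mM deuterated Tris-HCl pH 6.8, 50 mM NaCl, 5 mM DTT, 2.5 mM EDTA, 10% D2O; 600 MHz 1H-15N HSQC at 293 K. 50 μM protein titrated with ligand 0.025–1 mM final; chemical shift perturbations fitted to a single-site equation for KD.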

Sequence of Peptidyl-prolyl cis-trans isomerase NIMA-interacting 1 (Q13526 whole entry): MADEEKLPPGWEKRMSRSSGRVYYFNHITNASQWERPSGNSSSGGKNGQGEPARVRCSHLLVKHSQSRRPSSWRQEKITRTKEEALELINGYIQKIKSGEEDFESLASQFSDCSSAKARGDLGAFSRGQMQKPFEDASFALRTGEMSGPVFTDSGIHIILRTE

Kd: > 2000 µM
Structure (SMILES): NC(=O)[C@@H]1CCCN1C(=O)CCNc1c(O)c(=O)c1=O [1-[(S)-3-(2-Hydroxy-3,4-dioxo-cyclobut-1-enylamino)-propionyl]-pyrrolidine-2-carboxylic acid amide]
